Assays:
[1] = biological target: Tubulin (Sus scrofa) (UniProt P02554+P02550); test: (§1) Tested for the inhibition of polymerization rate of tubulin microtubule assembly.; assay type: functional
How it was run: (§2)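 Porcine brain tubulin (three cycles, ca. 1 mg/mL, 15% MAPs) in 0.1 M MES, 0.5 mM MgCl2, 1 mM EGTA, 1 mM GTP, pH 6.6. Compound (from 10^-2 M DMSO stock) preincubated with tubulin 1 h at 37 °C, cooled to 4 °C for 30 min, then warmed to 37 °C. Turbidity followed at 350 nm. I50 = concentration halving maximum polymerization rate.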

[2] = biological target: T1, Tubulin (Sus scrofa, UniProt P02554+P02550); test: Binding affinity against tubulin using [3H]colchicine as radioligand; assay type: protein assay
[3] = biological target: T1, Tubulin; test: as §1; assay type: functional; how it was run: as §2
[4] = biological target: T1, Tubulin; test: Binding affinity against tubulin usingf [3H]-colchicine as radioligand; assay type: protein assay

Tubulin (Sus scrofa), sequence (P02550 whole entry, looked up): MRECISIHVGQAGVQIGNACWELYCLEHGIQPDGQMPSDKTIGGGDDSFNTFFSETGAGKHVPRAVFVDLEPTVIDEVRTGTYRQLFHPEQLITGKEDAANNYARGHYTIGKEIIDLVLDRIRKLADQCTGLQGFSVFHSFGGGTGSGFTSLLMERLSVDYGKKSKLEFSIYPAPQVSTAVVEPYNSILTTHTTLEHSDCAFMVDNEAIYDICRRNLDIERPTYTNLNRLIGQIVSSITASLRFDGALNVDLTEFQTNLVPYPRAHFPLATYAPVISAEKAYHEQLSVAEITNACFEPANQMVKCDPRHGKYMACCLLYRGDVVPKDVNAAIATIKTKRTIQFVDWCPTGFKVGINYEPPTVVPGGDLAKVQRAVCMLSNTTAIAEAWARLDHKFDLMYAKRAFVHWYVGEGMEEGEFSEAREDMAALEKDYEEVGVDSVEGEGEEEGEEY
Tubulin (Sus scrofa), sequence (P02554 whole entry, looked up): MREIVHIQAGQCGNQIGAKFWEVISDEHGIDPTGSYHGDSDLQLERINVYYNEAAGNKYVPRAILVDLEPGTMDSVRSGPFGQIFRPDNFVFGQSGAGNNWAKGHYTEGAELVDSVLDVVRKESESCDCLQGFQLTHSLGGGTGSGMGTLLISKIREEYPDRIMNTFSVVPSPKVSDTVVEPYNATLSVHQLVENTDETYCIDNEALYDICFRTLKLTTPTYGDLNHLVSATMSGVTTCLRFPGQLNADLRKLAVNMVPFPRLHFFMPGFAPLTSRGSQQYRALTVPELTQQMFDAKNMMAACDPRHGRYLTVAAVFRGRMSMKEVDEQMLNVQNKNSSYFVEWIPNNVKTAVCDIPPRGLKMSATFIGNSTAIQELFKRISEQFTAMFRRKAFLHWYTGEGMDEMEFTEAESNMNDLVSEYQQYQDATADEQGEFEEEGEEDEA

SMILES	I20 [1] [µM]	Ki [2] [µM]	I50 [3] [µM]	I30 [1] [µM]	Ki [4] [µM]
COc1cc2c(c(OC)c1OC)-c1cc3c(cc1C[C@@H]1COC(=O)[C@H]1C2)OCO3	70	100	60		
COc1cc2c(c(OC)c1OC)-c1cc3c(cc1C[C@@H]1COC(=O)[C@@H]1C2)OCO3		32	5	700	
COc1cc(CC2CCOC2=O)c(-c2cc3c(cc2CO)OCO3)c(OC)c1OC (stereo not drawn)		185			
COc1cc([C@@H]2c3cc4c(cc3CC3COC(=O)[C@@H]32)OCO4)cc(OC)c1OC (mixture of isomers)		201	2.1		
COc1cc2c(c(OC)c1OC)-c1cc3c(cc1C(=O)[C@@H]1COC(=O)[C@H]1C2)OCO3 (stereo in doubt; 5)		178	125		
COc1cc2c(c(OC)c1OC)-c1cc3c(cc1C(=O)[C@@H]1COC(=O)[C@H]1C2)OCO3 (stereo in doubt; 9)			110		[…]
COc1cc2c(c(OC)c1OC)-c1cc3c(cc1C(=O)[C@@H]1COC(=O)[C@H]1C2)OCO3 (stereo in doubt; 12)			450		
COc1cc2c(c(OC)c1OC)-c1cc3c(cc1C(=O)[C@@H]1COC(=O)[C@H]1C2)OCO3 (stereo in doubt; 13)			375		
COc1cc2c(c(OC)c1OC)-c1cc3c(cc1C(=O)[C@@H]1COC(=O)[C@H]1C2)OCO3 (stereo in doubt; 17)			162		
COc1cc2c(c(OC)c1OC)-c1cc3c(cc1[C@@H](OC(C)=O)C1COC(=O)[C@H]1C2)OCO3 (stereo partly drawn) [STEGANACIN]		10.5	3.5		

— ChEMBL document CHEMBL1121437, “Structure--antitubulin activity relationship in steganacin congeners and analogues. Inhibition of tubulin polymerization in vitro by (+/-)-isodeoxypodophyllotoxin” (J Med Chem, 1980)
